According to ChEMBL document CHEMBL1130821 (Bioorg Med Chem Lett, 1998):
Starred links: 1 amine or outer side, 2 acyl side, 3 side chain; linkers in the order of their positions; H or OH if unused. Non-standard residues stand in square brackets, D forms with d. Residues, ends and D or L forms follow the SMILES beside them. X1 = O=C([C@@H]1C(Cc2ccccc2)CCN1[*:1])[*:2]; NMeF = CN[C@@H](Cc1ccccc1)C(=O)O

Key:
[1] = molecular target: Substance-P receptor (Homo sapiens, UniProt P25103); experiment: Compound was evaluated for affinity towards human tachykinin NK-1 receptor expressed in CHO cells; assay type: cell-based
[2] = test system: CHO; experiment: Compound was evaluated for the blockade of NKA-induced (neurokinin A) IPs hydrolysis in CHO cells; assay type: functional, cell-based; settings: Cricetulus griseus, read-out: pA2 (converted)
Procedure, shortened: (§1)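 Intact CHO cells transfected with the human tachykinin NK-1 receptor. Antagonism of agonist-stimulated phosphoinositide (IP) hydrolysis is expressed as pA2, or as pKB where antagonism was uncompetitive.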

[3] = test system: CHO; experiment: Compound was evaluated for the blockade of [Pro]SP-induced cAMP formation in CHO cells; assay type: functional, cell-based; settings: Cricetulus griseus, read-out: pA2 (converted)
Procedure, shortened: (§2)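 Intact CHO cells transfected with the human NK-1 receptor. Antagonist inhibition of agonist-stimulated cAMP formation is reported as pA2, or as pKB for uncompetitive antagonism.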

[4] = test system: CHO; experiment: Compound was evaluated for the blockade of [Pro]SP-induced IPs hydrolysis in CHO cells; assay type: functional, cell-based; settings: Cricetulus griseus, read-out: pA2 (converted); procedure, shortened: as §1
[5] = test system: CHO; experiment: Compound was evaluated for the inhibition of IPs hydrolysis on intact CHO cells expressing the human tachykinin NK-1 receptor; assay type: functional, cell-based; settings: Cricetulus griseus; procedure, shortened: as §1
[6] = test system: CHO; experiment: Compound was evaluated for the inhibition of cAMP formation on intact CHO cells expressing the human tachykinin NK-1 receptor; assay type: functional, cell-based; settings: Cricetulus griseus; procedure, shortened: as §2

Sequence of Substance-P receptor (P25103 whole entry): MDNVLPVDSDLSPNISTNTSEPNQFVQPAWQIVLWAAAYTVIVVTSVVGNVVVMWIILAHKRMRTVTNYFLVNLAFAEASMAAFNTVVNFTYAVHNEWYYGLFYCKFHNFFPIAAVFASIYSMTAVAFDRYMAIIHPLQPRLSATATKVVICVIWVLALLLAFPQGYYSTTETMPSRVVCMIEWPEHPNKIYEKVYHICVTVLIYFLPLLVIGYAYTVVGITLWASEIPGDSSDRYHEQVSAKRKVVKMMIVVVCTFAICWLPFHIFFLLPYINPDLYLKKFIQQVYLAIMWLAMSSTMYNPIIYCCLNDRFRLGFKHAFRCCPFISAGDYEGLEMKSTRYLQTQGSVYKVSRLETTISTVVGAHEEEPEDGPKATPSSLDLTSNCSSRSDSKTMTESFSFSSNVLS

CC(C)C[C@@H](C(=O)N[C@@H](Cc1c[nH]c2ccccc12)C(N)=O)N1CC[C@@]2(CCCN2C(=O)[C@H](Cc2ccc(O)cc2)NC(=O)[C@H](Cc2ccccc2)NC(=O)[C@H](CCCCN)NC(=O)[C@H](CC(N)=O)NC(=O)[C@@H]2CCCN2C(=O)[C@H](CC(=O)O)NC(=O)[C@H](C)NC(=O)[C@@H]2CCC(=O)N2)C1=O
Ki [1]: 0.056 µM | Kb [2]: 0.0126 µM | Kb [3]: 0.0158 µM | Kb [4]: 0.0631 µM

CSCC[C@H](NC(=O)[C@H](CC(C)C)NC(=O)[C@@H]1CCCN1C(=O)[C@H](Cc1ccccc1)NC(=O)[C@H](Cc1ccccc1)NC(=O)[C@H](CCC(N)=O)NC(=O)[C@H](CCC(N)=O)NC(=O)[C@@H]1CCCN1C(=O)[C@H](CCCCN)NC(=O)[C@@H]1CCCN1C(=O)[C@@H](N)CCCN=C(N)N)C(N)=O
Ki [1]: 0.0011 µM | EC50 [5]: 0.0012 µM | EC50 [6]: 0.01 µM

CN(C(=O)[C@@H]1CCCN1C(=O)[C@H](Cc1ccccc1)NC(=O)[C@H](Cc1ccccc1)NC(=O)[C@H](CCC(N)=O)NC(=O)[C@H](CCC(N)=O)NC(=O)[C@@H]1CCCN1C(=O)[C@H](CCCCN)NC(=O)[C@@H]1CCCN1C(=O)[C@@H](N)CCCN=C(N)N)[C@@H](Cc1ccccc1)C(=O)N[C@@H](Cc1c[nH]c2ccccc12)C(N)=O (H-RPKPQQFFP[NMeF]W-NH2)
Ki [1]: 0.11 µM | Kb [2]: 0.398 µM | Kb [3]: 0.115 µM | Kb [4]: 0.347 µM

NCCCC[C@H](NC(=O)[C@@H]1CCCN1C(=O)[C@@H](N)CCCN=C(N)N)C(=O)N1CCC[C@H]1C(=O)N[C@@H](CCC(N)=O)C(=O)N[C@@H](CCC(N)=O)C(=O)N[C@@H](Cc1ccccc1)C(=O)N[C@@H](Cc1ccccc1)C(=O)N1CCC[C@H]1C(=O)N1CCC(Cc2ccccc2)[C@H]1C(=O)N[C@@H](Cc1c[nH]c2ccccc12)C(N)=O (some centres not stated) (H-RPKPQQFFP[X1]W-NH2)
Ki [1]: 0.079 µM | Kb [2]: 0.01 µM | Kb [3]: 0.0182 µM | Kb [4]: 0.0251 µM

CSCC[C@H](NC(=O)[C@H](CC(C)C)NC(=O)CNC(=O)[C@@H](NC(=O)[C@H](Cc1ccccc1)NC(=O)[C@H](CO)NC(=O)[C@H](CC(=O)O)NC(=O)[C@@H](NC(=O)[C@H](CCCCN)NC(=O)[C@@H](N)Cc1c[nH]cn1)[C@@H](C)O)C(C)C)C(N)=O [NEUROKININ A]
EC50 [5]: 0.008 µM | EC50 [6]: 1.24 µM
